The M2OR odorant receptor database
Residue numbers refer to the chain shown, from its start.

These compounds were tested against T1, OR1A2 (Homo sapiens) (UniProt Q9Y585). Conditions: stereoisomer not certain.
T1 sequence (whole entry): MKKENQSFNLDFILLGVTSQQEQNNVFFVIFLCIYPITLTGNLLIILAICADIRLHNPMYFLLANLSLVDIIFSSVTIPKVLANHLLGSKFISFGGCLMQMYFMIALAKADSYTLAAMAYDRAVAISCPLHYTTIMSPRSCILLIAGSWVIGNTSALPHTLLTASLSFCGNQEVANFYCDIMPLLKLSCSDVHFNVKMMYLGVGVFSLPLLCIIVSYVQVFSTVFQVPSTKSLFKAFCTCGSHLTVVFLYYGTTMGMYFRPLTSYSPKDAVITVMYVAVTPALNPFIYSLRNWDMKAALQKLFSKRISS
Outline: (§1)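 Values were gathered from published papers (main text and supplementary material), with extra details requested from the original authors when needed, and checked for typos and inconsistencies. Each receptor–molecule pair is called responsive (active) if the original authors judged the measured signal statistically different from baseline, and non-responsive (inactive) otherwise. Assay methods varied by source, often transient mammalian cell-line luciferase assays. Recorded details include cell line, G-protein, co-transfected protein and tags.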

Odorant receptor agonist call, active:
CCCCC(S)C(C)CO (stereo not given)

Odorant receptor agonist call, inactive:
CCC(S)C(C)CO (stereo not given)
CC(CO)CS (stereo not given)
CC1=NC(C)C(C)S1 (stereo not given)
CCC1OC(C)=C(O)C1=O (stereo not given)
CCCC(S)CCOC(C)=O (stereo not given)
CC1=C(O)C(=O)C(C)O1 (stereo not given)
CCCCCC(=O)C(C)C(C)=O (stereo not given)
CCC1OC(=O)C(O)=C1C (stereo not given)
Cc1cnc(C)c(C)n1
CCCCCCC=CCCC=O
CCCCCC(S)C(C)CO (stereo not given)
CC1CCCCCCCCCCCCC(=O)C1 (stereo not given)
CC(=O)c1c(C)c([N+](=O)[O-])c(C(C)(C)C)c([N+](=O)[O-])c1C
CC1=C(O)C(=O)OC1C (stereo not given)

These compounds were tested on T2, OR1A2 G256C W293C. Conditions: stereoisomer not certain.
T2 sequence (whole entry): T1 sequence (whole entry) with G256C, W293C
Outline: as §1

Odorant receptor agonist call, inactive:
CC1=NC(C)C(C)S1 (stereo not given)
CCC1OC(C)=C(O)C1=O (stereo not given)
CCCC(S)CCOC(C)=O (stereo not given)
CC1=C(O)C(=O)C(C)O1 (stereo not given)
CCC1OC(=O)C(O)=C1C (stereo not given)
Cc1cnc(C)c(C)n1
CCCCCCC=CCCC=O
CC1=C(O)C(=O)OC1C (stereo not given)

Each compound was assayed on T3, OR1B1. Conditions: stereoisomer not certain.
T3 sequence (whole entry): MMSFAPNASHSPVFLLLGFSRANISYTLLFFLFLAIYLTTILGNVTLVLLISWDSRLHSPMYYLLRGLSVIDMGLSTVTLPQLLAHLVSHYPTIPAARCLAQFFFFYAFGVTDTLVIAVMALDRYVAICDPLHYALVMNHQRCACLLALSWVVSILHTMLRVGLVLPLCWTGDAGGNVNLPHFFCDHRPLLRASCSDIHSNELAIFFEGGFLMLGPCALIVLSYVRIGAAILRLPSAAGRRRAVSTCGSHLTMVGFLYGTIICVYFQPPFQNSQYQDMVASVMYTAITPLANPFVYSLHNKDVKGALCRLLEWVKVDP
Outline: as §1

Odorant receptor agonist call, inactive:
CCC(S)C(C)CO (stereo not given)
CC(CO)CS (stereo not given)
CC1=NC(C)C(C)S1 (stereo not given)
CCC1OC(C)=C(O)C1=O (stereo not given)
CCCC(S)CCOC(C)=O (stereo not given)
CCCCC(S)C(C)CO (stereo not given)
CC1=C(O)C(=O)C(C)O1 (stereo not given)
CCCCCC(=O)C(C)C(C)=O (stereo not given)
CCC1OC(=O)C(O)=C1C (stereo not given)
Cc1cnc(C)c(C)n1
CCCCCCC=CCCC=O
CCCCCC(S)C(C)CO (stereo not given)
CC1CCCCCCCCCCCCC(=O)C1 (stereo not given)
CC(=O)c1c(C)c([N+](=O)[O-])c(C(C)(C)C)c([N+](=O)[O-])c1C
CC1=C(O)C(=O)OC1C (stereo not given)

Each compound was assayed against T4, OR1C1 (Homo sapiens) (UniProt Q15619). Conditions: stereoisomer not certain.
T4 sequence (whole entry): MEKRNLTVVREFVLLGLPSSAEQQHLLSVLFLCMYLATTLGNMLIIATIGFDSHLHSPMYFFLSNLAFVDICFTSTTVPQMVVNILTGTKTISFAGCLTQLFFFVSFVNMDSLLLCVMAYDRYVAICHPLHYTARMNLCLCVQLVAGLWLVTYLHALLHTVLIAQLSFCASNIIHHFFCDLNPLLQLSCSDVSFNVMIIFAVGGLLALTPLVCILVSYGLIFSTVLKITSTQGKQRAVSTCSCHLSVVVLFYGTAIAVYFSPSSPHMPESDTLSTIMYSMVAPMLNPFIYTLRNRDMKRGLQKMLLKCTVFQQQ
Outline: as §1

Odorant receptor agonist call, active:
O=c1ccc2ccccc2o1

Odorant receptor agonist call, inactive:
CCC(S)C(C)CO (stereo not given)
CC(CO)CS (stereo not given)
CC1=NC(C)C(C)S1 (stereo not given)
CCC1OC(C)=C(O)C1=O (stereo not given)
CCCC(S)CCOC(C)=O (stereo not given)
CCCCC(S)C(C)CO (stereo not given)
CC1=C(O)C(=O)C(C)O1 (stereo not given)
CCCCCC(=O)C(C)C(C)=O (stereo not given)
CCC1OC(=O)C(O)=C1C (stereo not given)
Cc1cnc(C)c(C)n1
CCCCCCC=CCCC=O
CCCCCC(S)C(C)CO (stereo not given)
CC1CCCCCCCCCCCCC(=O)C1 (stereo not given)
CC(=O)c1c(C)c([N+](=O)[O-])c(C(C)(C)C)c([N+](=O)[O-])c1C
CC1=C(O)C(=O)OC1C (stereo not given)

What follows are compounds tested against T5, OR1D2 (Homo sapiens) (UniProt P34982). Conditions: stereoisomer not certain.
T5 sequence (whole entry): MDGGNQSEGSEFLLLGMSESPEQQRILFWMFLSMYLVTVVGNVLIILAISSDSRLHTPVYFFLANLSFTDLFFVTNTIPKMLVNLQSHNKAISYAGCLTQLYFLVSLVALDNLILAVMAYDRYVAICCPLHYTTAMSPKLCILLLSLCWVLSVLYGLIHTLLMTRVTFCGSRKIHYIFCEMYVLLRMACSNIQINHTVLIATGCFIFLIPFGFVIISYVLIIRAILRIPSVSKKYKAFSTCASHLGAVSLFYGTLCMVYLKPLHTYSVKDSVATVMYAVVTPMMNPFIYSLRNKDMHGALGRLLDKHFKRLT
Outline: as §1

Odorant receptor agonist call, active:
O=CCCCc1ccccc1
CCc1ccc(CC(C)(C)C=O)cc1
O=CCCc1ccccc1
COc1ccc(CC(C)C=O)cc1 (stereo not given)
CC(C=O)Cc1ccc(C(C)C)cc1 (stereo not given)
CC(C)(C)c1ccc(OCC=O)cc1
CC(CC=O)c1ccccc1 (stereo not given)

Odorant receptor agonist call, inactive:
CC(CCO)c1ccccc1 (stereo not given)
CCC(S)C(C)CO (stereo not given)
CC(CO)CS (stereo not given)
O=CCCCCc1ccccc1
CC=Cc1ccc(OC)cc1
CC1=NC(C)C(C)S1 (stereo not given)
CCC1OC(C)=C(O)C1=O (stereo not given)
CC(C)c1ccccc1
CCCC(S)CCOC(C)=O (stereo not given)
CCCCC(S)C(C)CO (stereo not given)
CC1=C(O)C(=O)C(C)O1 (stereo not given)
CCCCCC(=O)C(C)C(C)=O (stereo not given)
CCC1OC(=O)C(O)=C1C (stereo not given)
Cc1cnc(C)c(C)n1
CCCCCCC=CCCC=O
CCCCCC(S)C(C)CO (stereo not given)
CC(C=O)Cc1ccc(C(C)(C)C)cc1 (stereo not given)
O=C(O)CCc1ccccc1
CC1=C(O)C(=O)OC1C (stereo not given)
